# How the values were obtained:
# [1] = Cytotoxicity against human HEL cells; assay type: cell-based; conditions: for MCC: read-out: MIC
# [2] = tested on: Human alphaherpesvirus 3; experiment: Antiviral activity against Varicella Zoster virus Oka infected in HEL cells assessed as reduction in viral plaque formation after 5 days; assay type: functional, organism-based; conditions: Human alphaherpesvirus 3, Oka, 120 h
# Procedure, shortened: (§1)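 Confluent HEL cell monolayers infected with 20 PFU VZV per well; after 1–2 h adsorption, residual virus removed and cells incubated in MEM with 2% inactivated FCS, 1% L-glutamine, 0.3% sodium bicarbonate plus graded compound concentrations.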
# [3] = tested on: Human alphaherpesvirus 3; experiment: Antiviral activity against Varicella Zoster virus YS infected in HEL cells assessed as reduction in viral plaque formation after 5 days; assay type: functional, organism-based; conditions: Human alphaherpesvirus 3, YS, 120 h; procedure, shortened: as §1
# [4] = Inhibition of Varicella Zoster virus thymidine kinase-mediated [3H]thymidine phosphorylation; parameters: species or system Human alphaherpesvirus 3
Structure (SMILES),MCC [1] [µM],EC50 [2] [µM],EC50 [3] [µM],CC50 [1] [µM],IC50 [4] [µM]
CCCCc1ccc(-c2cc3cn([C@H]4C[C@H](O)[C@@H](CO)O4)c(=O)nc3o2)cc1,≥ 50,–,–,–,–
CCC/C=C/c1cccc(-c2cc3cn([C@H]4C[C@H](O)[C@@H](CO)O4)c(=O)nc3o2)c1,≥ 200,1.1,1.3,> 200,397
CCCc1ccc(-c2cc3cn([C@H]4C[C@H](O)[C@@H](CO)O4)c(=O)nc3o2)cc1,≥ 50,–,–,–,–
CCC/C=C/c1ccc(-c2cc3cn([C@H]4C[C@H](O)[C@@H](CO)O4)c(=O)nc3o2)cc1,> 5,0.0003,0.0008,> 200,2.3
CC/C=C/c1ccc(-c2cc3cn([C@H]4C[C@H](O)[C@@H](CO)O4)c(=O)nc3o2)cc1,≥ 5,0.0006,0.007,> 200,2.4
C/C=C/c1ccccc1-c1cc2cn([C@H]3C[C@H](O)[C@@H](CO)O3)c(=O)nc2o1,400,12,–,103,0.31
C/C=C/c1ccc(-c2cc3cn([C@H]4C[C@H](O)[C@@H](CO)O4)c(=O)nc3o2)cc1,≥ 50,0.004,0.004,> 200,1.9
CCC/C=C/c1ccccc1-c1cc2cn([C@H]3C[C@H](O)[C@@H](CO)O3)c(=O)nc2o1,80,8.4,–,41,119
C/C=C/c1cccc(-c2cc3cn([C@H]4C[C@H](O)[C@@H](CO)O4)c(=O)nc3o2)c1,> 200,13,58,> 200,2.6
CC/C=C/c1ccccc1-c1cc2cn([C@H]3C[C@H](O)[C@@H](CO)O3)c(=O)nc2o1,400,33,–,102,3.8
CC/C=C/c1cccc(-c2cc3cn([C@H]4C[C@H](O)[C@@H](CO)O4)c(=O)nc3o2)c1,≥ 20,1.9,2.3,68,23
CCCCCc1ccc(-c2cc3cn([C@H]4C[C@H](O)[C@@H](CO)O4)c(=O)nc3o2)cc1 [CF1743],≥ 50,–,–,–,–

# From ChEMBL document CHEMBL1153445, “Alkenyl substituted bicyclic nucleoside analogues retain nanomolar potency against Varicella Zoster Virus” (Bioorg Med Chem, 2009)
